From PubChem
PABP1 MLLE inh – inhibitors of PABP1 MLLE–PAM2 peptide binding, primary screen, biochemical, fluorescence polarization, FITC-PAM2, GST-MLLE; inhibition, % at 20 µM; actives 0.36% (n = 360,000); Polyadenylate-binding protein 1 (Homo sapiens), P11940; AID 588489, 2011; in the data active = inhibition above about 35%, passing the limit was not always enough;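 note: plate controls were DMSO wells with GST-MLLE for no effect and wells lacking GST-MLLE protein for full effect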
Target sequence (P11940 whole entry, looked up): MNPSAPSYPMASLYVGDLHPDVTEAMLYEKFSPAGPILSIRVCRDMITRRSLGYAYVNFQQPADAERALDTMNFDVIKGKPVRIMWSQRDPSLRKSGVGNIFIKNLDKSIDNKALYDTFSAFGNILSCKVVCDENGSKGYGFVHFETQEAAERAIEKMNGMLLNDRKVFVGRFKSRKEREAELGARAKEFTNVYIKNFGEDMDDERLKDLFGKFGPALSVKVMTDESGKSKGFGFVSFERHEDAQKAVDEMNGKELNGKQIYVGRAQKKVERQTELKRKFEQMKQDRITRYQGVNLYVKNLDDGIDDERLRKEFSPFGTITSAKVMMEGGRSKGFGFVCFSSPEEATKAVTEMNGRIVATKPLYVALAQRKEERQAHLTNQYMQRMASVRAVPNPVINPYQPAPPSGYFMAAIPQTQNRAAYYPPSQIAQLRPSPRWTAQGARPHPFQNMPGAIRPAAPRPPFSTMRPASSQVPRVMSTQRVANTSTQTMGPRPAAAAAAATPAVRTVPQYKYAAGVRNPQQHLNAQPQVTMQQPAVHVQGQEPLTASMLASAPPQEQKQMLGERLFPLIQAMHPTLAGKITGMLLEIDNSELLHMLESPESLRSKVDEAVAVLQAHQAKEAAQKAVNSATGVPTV
RBBP9 inhibitor – human RBBP9 inhibitors, primary screen, biochemical, fluorescence polarization, FP-Rh probe, HTS; recombinant RBBP9; inhibition, % at 7.94 µM; actives 0.2% (n = 220,000); AID 1515, 2009;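 active = inhibition above the campaign mean of all tested compounds plus 3 SD, cut at about 14% in these data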;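 note: plate controls were DMSO wells with RBBP9 for no effect and wells lacking RBBP9 protein for full effect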
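Test system: recombinant human RBBP9. Quantity: 2.5 µM RBBP9 dispensing solution, before mixing. Detection: FP readout at 525/598 nm. Reagent: Serine-hydrolase probe FP-Rh, 375 nM pre-mixing. Measure: % inhibition. Control set: DMSO-treated enzyme wells and wells lacking RBBP9. Buffer or medium: Tris-NaCl-Pluronic buffer, pH 8.0. Times: preincubation 30 min plus labeling 45 min at 25 °C.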
PABP polyA inh – PABP poly(A) RNA binding inhibitors, primary screen, biochemical, fluorescence polarization, uHTS; AID 2014, 2009; Polyadenylate-binding protein 1 (Homo sapiens), P11940; actives 1% (n = 290,000); calls only at 35 µM;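 note: calls also rest on retests at 20 µM and on dose response follow-up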
eIF4H inh – human eIF4H binding inhibitors, primary screen, translation initiation inhibitor project, biochemical, uHTS, fluorescence polarization | Eukaryotic translation initiation factor 4H (Homo sapiens), Q15056 | eIF4H fluorescence polarization binding assay | inhibition, % at 35 µM | actives 0.94% (n = 290,000) | AID 2012, 2009;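 note: calls also rest on retests at 20 µM and on dose response follow-up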
TCR-CD3 inh – inhibitors of human TCR-CD3 interaction, primary screen, biochemical, fluorescence, TAMRA-labeled TCR probe. inhibition, % at 9.4 µM. actives 0.37% (n = 360,000); in the data active = inhibition above about 19%;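 note: recombinant mutant TCR 2C K166C tagged with TAMRA read by polarization; 0% = receptor in buffer alone and 100% = receptor with positive control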
RBBP9 confirm – human RBBP9 inhibitors, retest, confirmation, biochemical, fluorescence polarization, FP-Rh probe, triplicate. recombinant RBBP9. actives 36% (n = 410). shares compounds with RBBP9 inhibitor. inhibition, % at 7.94 µM;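 active = inhibition above the hit cutoff derived for the primary screen, cut at about 15% in these data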;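 note: 0% = RBBP9 with DMSO and 100% = wells lacking RBBP9 protein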
BSA probe FL – compounds interfering with TAMRA-BSA probe, counter-screen for TCR-CD3 interaction inhibitor project, biochemical, fluorescence, TAMRA-labeled BSA; shares compounds with TCR-CD3 inh; TAMRA-labeled BSA probe fluorescence counterscreen; inhibition, % at 9.4 µM; actives 10% (n = 1,200); in the data active = inhibition above about 23%;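 note: 0% = buffer low control and 100% = reference high control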
TCR-CD3 conf – TCR-CD3 interaction inhibitors, retest, confirmation, biochemical, fluorescence, TAMRA-labeled TCR probe; inhibition, % at 9.4 µM; TAMRA-labeled TCR probe fluorescence binding assay; actives 48% (n = 1,200); shares compounds with TCR-CD3 inh; in the data active = inhibition above about 19%
An asterisk follows results filed as active; i = inactive; ? = inconclusive; / = not tested or not shown; + = active, no number; ! = repeats disagree. Sampled rows, rich in hits. Any-hit rate of the full collection: about 1.6%. Unless noted, the rule behind the calls is not given here.

SMILES | PABP1 MLLE inh | RBBP9 inhibitor | PABP polyA inh | eIF4H inh | TCR-CD3 inh | BSA probe FL | TCR-CD3 conf | others
CCOc1ccccc1-n1c(O)c(C=Nc2ccc(N(CC)CC)cc2)c(=O)[nH]c1=O | -120.9 | -7.2 | i | -20.2 | 23.6* | 2.0 | 0.7
NCCc1cc(O)c(O)cc1O | 46.8*! | / | / | / | 170.3* | + | +
O=C(N/N=C/c1c(O)n(CCc2ccccc2)c(=O)[nH]c1=O)c1ccccc1O | -93.3 | -7.5 | i | 33.6 | 23.0* | -4.5 | 27.5*
COc1ccc(-n2nnnc2C(CCSC)N2CCC(n3c(=O)[nH]c4ccccc43)CC2)cc1 (stereo not given) | -6.7 | / | / | / | 2.1 | / | /
CN(C)[C@@H]1C(=O)C(C(N)=O)=C(O)[C@@]2(O)C(=O)C3=C(O)c4c(O)cccc4[C@@](C)(O)C3C[C@@H]12 (stereo not given in full) | 0.2 | / | / | / | 23.4* | -4.5 | -1.8
C[C@]12C[C@H](O)[C@@H](O)C[C@@H]1CC[C@@H]1[C@@H]2CC[C@]2(C)C(=O)CC[C@@H]12 | 4.0 | / | / | / | -5.0 | / | /
CC(C)C(CN1CCC(C)(c2cccc(O)c2)[C@@H](C)C1)NC(=O)C1Cc2ccc(O)cc2CN1 (stereo not given in full) | / | / | / | / | 0.7 | / | /
O=C1NC(=O)N(c2ccccc2)C(=O)/C1=C/c1ccoc1 | -26.8 | -6.0 | i | ? | 24.1* | -0.6 | 4.4
CCOC(=O)C1CCCN(c2ccc([N+](=O)[O-])c3nonc23)C1 (stereo not given) | i | 19.1* | i | ? | 139.6* | 168.5* | 133.5* | RBBP9 confirm=30.7*
O=C(N/N=C/c1c(O)n(CCc2ccccc2)c(=O)[nH]c1=O)c1ccncc1 | -36.9 | -2.3 | i | ? | 8.4 | / | /
COc1ccc(CCN)cc1O | -10.3 | / | / | / | 9.7 | / | /
CCOC(=O)[C@]12Cc3cc(C)ccc3[C@H]1N(C(C)C)C(=O)c1ccccc12 | / | / | / | / | -1.9 | / | /
Nc1c(Br)cc2c3c(cccc13)-c1ccccc1-2 | / | / | / | / | 0.9 | / | /
CC(=O)c1ccc2c(c1)C1C(Cl)C(Sc3ccccc3[N+](=O)[O-])CC1C(C(=O)O)N2 (stereo not given) | 8.3 | 11.1 | i | 97.3 | 27.5* | -2.5 | 17.0
CCc1cc(OC)c(CCN)cc1OC | / | / | / | / | -9.5 | / | /
COc1cc(/C=C2/C(=O)NC(=O)N(c3ccccc3)C2=O)ccc1O | 14.3 | 0.0 | i | ? | 3.4 | / | /
CCOC(=O)CNC(=O)N1Cc2cc(Br)ccc2-n2nncc2C1 | / | / | / | / | 36.0* | -1.9 | 4.1
CN(C)[C@@H]1C(=O)C(C(N)=O)=C(O)[C@@]2(O)C(=O)C3=C(O)c4c(O)ccc(Cl)c4[C@@](C)(O)[C@H]3C[C@@H]12 | 6.2 | / | i | 14.3 | 10.5 | / | /
CN(C)[C@@H]1C(=O)C(C(N)=O)=C(O)[C@@]2(O)C(=O)C3=C(O)c4c(O)cccc4[C@@](C)(O)[C@H]3[C@H](O)[C@@H]12 | 18.3 | 5.2 | + | 87.1* | 45.5* | 5.8 | 27.4*
O=C(N/N=C/c1c(O)n(-c2cccc3ccccc23)c(=O)[nH]c1=O)c1ccncc1 | -132.5 | -8.3 | i | 43.0 | 22.3* | -5.8 | 10.2
CCN(CC)c1ccc(N=Cc2c(O)n(-c3ccccc3C)c(=O)[nH]c2=O)cc1 | -109.6 | -2.2 | i | 12.7 | 17.7 | / | /
Cc1ccc(/C=C2\C(=O)NC(=S)N(c3ccccc3F)C2=O)s1 | 10.1 | -10.0 | i | 10.2 | 44.8* | -30.5 | -16.1
